pIC50: −log10 of the molar value. Active and inactive are the calls of the source. No cut-off for these calls is given here.
Assays:
Nucleic Acid [1] = test: Binding affinity to human 21-TT G-quadruplex DNA structure assessed as first step association constant by electrospray ionization mass spectrometry; format: nucleic-acid assay
Outline: (§1)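 ESI-MS in 150 mM ammonium acetate; DNA 5 μM final (per duplex or quadruplex unit); ligand at drug/DNA ratios 0.5 to 4. Methanol (15%) added just before injection, after binding equilibrium. K1 and K2 for 1:1 and 2:1 complexes, and % bound DNA, taken from relative peak intensities assuming equal response factors. At least three repeats.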

Nucleic Acid [2] = test: Binding affinity to human 21-TT G-quadruplex DNA structure assessed as second step association constant by electrospray ionization mass spectrometry; format: nucleic-acid assay; outline: as §1
Nucleic Acid [3] = test: Binding affinity to human DK66 duplex DNA structure assessed as first step association constant by electrospray ionization mass spectrometry; format: nucleic-acid assay; outline: as §1
Nucleic Acid [4] = test: Binding affinity to human DK66 duplex DNA structure assessed as second step association constant by electrospray ionization mass spectrometry; format: nucleic-acid assay; outline: as §1
Nucleic Acid [5] = test: Stabilization of 21-mer human F21T G4-telomeric quadruplex assessed as change in melting temperature at 1 uM by FRET assay; format: nucleic-acid assay
Nucleic Acid [6] = test: Stabilization of human duplex DNA T-loop assessed as change in melting temperature at 1 uM by FRET assay; format: nucleic-acid assay
Nucleic Acid [7] = test: Binding affinity to human 21-TT G-quadruplex DNA structure assessed as bound DNA at 5:5 DNA to drug ratio by electrospray ionization mass spectrometry; format: nucleic-acid assay; outline: as §1
Nucleic Acid [8] = test: Binding affinity to human 21-TT G-quadruplex DNA structure assessed as bound DNA at 5:10 DNA to drug ratio by electrospray ionization mass spectrometry; format: nucleic-acid assay; outline: as §1
Nucleic Acid [9] = test: Binding affinity to human DK66 duplex DNA structure assessed as bound DNA at 5:5 DNA to drug ratio by electrospray ionization mass spectrometry; format: nucleic-acid assay; outline: as §1
Nucleic Acid [10] = test: Binding affinity to human DK66 duplex DNA structure assessed as bound DNA at 5:10 DNA to drug ratio by electrospray ionization mass spectrometry; format: nucleic-acid assay; outline: as §1
Nucleic Acid [11] = test: Binding affinity to human 21-TT G-quadruplex DNA structure at 1:1 DNA to calf thymus DNA ratio by competitive inhibition assay; format: nucleic-acid assay; parameters: concentration or dose not given beside the values
Outline: (§2)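 ESI-MS competition: quadruplex DNA and ligand each 5 μM final, plus calf thymus DNA at duplex/quadruplex ratios 1 and 5 (by phosphate concentration), in ammonium acetate. Percentage bound quadruplex and normalized bound quadruplex (N%) measured by mass spectrometry. SD over at least three independent experiments.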

Nucleic Acid [12] = test: Binding affinity to human 21-TT G-quadruplex DNA structure at 1:5 DNA to calf thymus DNA ratio by competitive inhibition assay; format: nucleic-acid assay; parameters: concentration or dose not given beside the values; outline: as §2
BJ [13] = test: Induction of DNA damage response in human BJ cells expressing SV40 early region EHLT assessed as phosphorylation of gamma H2AX at 0.25 uM after 24 hrs by immunofluorescence method; format: functional, cell-based
Outline: (§3)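 BJ-EHLT and BJ-hTERT fibroblasts exposed to a range of concentrations for 24 h. Fixed in 2% formaldehyde, permeabilized in 0.25% Triton X-100, immunostained for γ-H2AX and 53BP1. Percentage of positive cells scored. Three independent experiments, SD.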

BJ [14] = test: Induction of DNA damage response in human BJ cells expressing SV40 early region EHLT assessed as phosphorylation of […] after 24 hrs by immunofluorescence method; format: functional, cell-based; outline: as §3
BJ [15] = test: Antiproliferative activity against human BJ cells expressing SV40 early region EHLT at 0.5 uM after 24 hrs by Coulter counter method; format: functional, cell-based
Outline: (§4)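 Cells seeded at 5 ×10^4 per dish; compounds freshly dissolved and added to the medium 24 h after plating, at 0.5 μM or 3 μM (3 μM only for one derivative). Cell number by Coulter counting and viability by trypan blue exclusion daily, day 1 to day 8. Growth inhibition of treated vs untreated cells calculated at days 2, 4, 6 and 8. Representative experiments in quintuplicate, SD shown.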

BJ [16] = test: Growth inhibition of human BJ cells expressing SV40 early region EHLT at 0.5 uM on day 8 by trypan blue assay; format: functional; settings: 192 h, read-out: GI; outline: as §4
BJ [17] = test: Antiproliferative activity against human BJ cells expressing TERT at 0.5 uM after 2 to 8 days by trypan blue assay; format: cell-based; outline: as §4
BJ [18] = test: Cell cycle arrest in human BJ cells expressing TERT assessed as accumulation at G0/G1 stage at 0.5 uM after 24 hrs by propidium iodide staining based flow cytometry (reference value: 61%); format: ADME
BJ [19] = test: Cell cycle arrest in human BJ cells expressing TERT assessed as accumulation at S stage at 0.5 uM after 24 hrs by propidium iodide staining based flow cytometry (reference value: 21%); format: ADME
BJ [20] = test: Cell cycle arrest in human BJ cells expressing TERT assessed as accumulation at G2/M stage at 0.5 uM after 24 hrs by propidium iodide staining based flow cytometry (reference value: 17%); format: ADME
BJ [21] = test: Cell cycle arrest in human BJ cells expressing TERT assessed as accumulation at G0/G1 stage at 0.5 uM after 48 hrs by propidium iodide staining based flow cytometry (reference value: 80%); format: ADME
BJ [22] = test: Cell cycle arrest in human BJ cells expressing TERT assessed as accumulation at S stage at 0.5 uM after 48 hrs by propidium iodide staining based flow cytometry (reference value: 12%); format: ADME
BJ [23] = test: Cell cycle arrest in human BJ cells expressing TERT assessed as accumulation at G2/M stage at 0.5 uM after 48 hrs by propidium iodide staining based flow cytometry (reference value: 6%); format: ADME
BJ [24] = test: Cell cycle arrest in human BJ cells expressing TERT assessed as accumulation at G0/G1 stage at 0.5 uM after 72 hrs by propidium iodide staining based flow cytometry (reference value: 83%); format: ADME
BJ [25] = test: Cell cycle arrest in human BJ cells expressing TERT assessed as accumulation at S stage at 0.5 uM after 72 hrs by propidium iodide staining based flow cytometry (reference value: 10%); format: ADME
BJ [26] = test: Cell cycle arrest in human BJ cells expressing TERT assessed as accumulation at G2/M stage at 0.5 uM after 72 hrs by propidium iodide staining based flow cytometry (reference value: 5%); format: ADME
BJ [27] = test: Cell cycle arrest in human BJ cells expressing TERT assessed as accumulation at G0/G1 stage at 0.5 uM after 96 hrs by propidium iodide staining based flow cytometry (reference value: 86%); format: ADME
BJ [28] = test: Cell cycle arrest in human BJ cells expressing TERT assessed as accumulation at S stage at 0.5 uM after 96 hrs by propidium iodide staining based flow cytometry (reference value: 9%); format: ADME
BJ [29] = test: Cell cycle arrest in human BJ cells expressing TERT assessed as accumulation at G2/M stage at 0.5 uM after 96 hrs by propidium iodide staining based flow cytometry (reference value: 4%); format: ADME
[30] = target: Telomerase reverse transcriptase (Homo sapiens, UniProt O14746); test: Inhibition of human Telomerase activity in cell free system by TRAP assay
Outline: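 Cell-free TRAP: protein extract incubated with compound at 1 to 50 μM so telomerase elongates the substrate oligonucleotide. Before PCR, phenol/chloroform/isoamyl-alcohol (50:49:1) extraction removes the ligand and DNA is precipitated overnight at -20 °C. Amplification uses a 36 bp ITAS; products are resolved on 12% PAGE and stained with SYBR Green. Signals are corrected by the no-extract control and normalized to untreated, giving dose-response IC50. Mean of three experiments.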

BJ [31] = test: Induction of DNA damage response in human BJ cells expressing human TERT assessed as phosphorylation of gamma H2AX after 24 hrs by immunofluorescence; format: functional, cell-based; outline: as §3
BJ [32] = test: Induction of DNA damage response in human BJ cells expressing human TERT assessed as phosphorylation of […] after 24 hrs by immunofluorescence; format: functional, cell-based; outline: as §3
Nucleic Acid [33] = test: Binding affinity to human DK66 duplex DNA structure assessed as bound DNA at 5:20 DNA to drug ratio by electrospray ionization mass spectrometry; format: nucleic-acid assay; outline: as §1
BJ [34] = test: Induction of DNA damage response in human BJ cells expressing SV40 early region EHLT assessed as phosphorylation of gamma H2AX at 3 uM after 24 hrs by immunofluorescence; format: functional, cell-based; outline: as §3
BJ [35] = test: Antiproliferative activity against human BJ cells expressing SV40 early region EHLT at 3 uM after 24 hrs by Coulter counter method; format: functional, cell-based; settings: TDE = time-dependent effect; outline: as §4
BJ [36] = test: Growth inhibition of human BJ cells expressing SV40 early region EHLT at 3 uM on day 8 after 24 hrs trypan blue assay; format: functional; settings: read-out: GI; outline: as §4

Telomerase reverse transcriptase, sequence (O14746 whole entry): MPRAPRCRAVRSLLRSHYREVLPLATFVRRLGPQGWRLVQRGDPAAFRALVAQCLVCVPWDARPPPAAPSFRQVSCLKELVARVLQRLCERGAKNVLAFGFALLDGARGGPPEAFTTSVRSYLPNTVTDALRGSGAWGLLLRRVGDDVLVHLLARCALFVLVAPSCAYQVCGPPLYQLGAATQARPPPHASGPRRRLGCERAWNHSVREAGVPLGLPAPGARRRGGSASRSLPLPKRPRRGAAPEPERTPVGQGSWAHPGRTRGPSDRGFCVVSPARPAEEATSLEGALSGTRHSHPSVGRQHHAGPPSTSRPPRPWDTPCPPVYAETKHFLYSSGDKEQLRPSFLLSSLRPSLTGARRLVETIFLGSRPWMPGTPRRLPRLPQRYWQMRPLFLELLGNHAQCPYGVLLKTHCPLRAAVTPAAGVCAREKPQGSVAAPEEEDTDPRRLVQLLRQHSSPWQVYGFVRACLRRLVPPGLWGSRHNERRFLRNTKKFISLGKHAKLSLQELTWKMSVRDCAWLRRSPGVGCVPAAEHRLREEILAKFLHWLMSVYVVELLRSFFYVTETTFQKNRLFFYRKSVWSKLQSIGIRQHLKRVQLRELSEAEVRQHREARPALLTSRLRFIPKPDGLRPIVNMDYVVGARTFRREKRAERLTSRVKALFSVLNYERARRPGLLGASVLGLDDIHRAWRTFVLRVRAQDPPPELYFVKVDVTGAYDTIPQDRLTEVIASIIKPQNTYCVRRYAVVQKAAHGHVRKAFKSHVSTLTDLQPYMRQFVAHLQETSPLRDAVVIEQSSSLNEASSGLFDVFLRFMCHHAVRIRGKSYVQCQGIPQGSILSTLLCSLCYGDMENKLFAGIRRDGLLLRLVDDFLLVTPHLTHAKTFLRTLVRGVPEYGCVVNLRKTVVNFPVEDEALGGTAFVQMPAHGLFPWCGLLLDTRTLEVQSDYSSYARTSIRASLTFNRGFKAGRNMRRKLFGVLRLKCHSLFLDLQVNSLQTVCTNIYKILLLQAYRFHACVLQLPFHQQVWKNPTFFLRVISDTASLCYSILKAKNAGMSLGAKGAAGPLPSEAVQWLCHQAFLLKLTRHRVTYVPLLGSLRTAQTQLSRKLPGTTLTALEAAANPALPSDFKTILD

log Ks (Nucleic Acid [1]) | log Ks (Nucleic Acid [2]) | log Ks (Nucleic Acid [3]) | log Ks (Nucleic Acid [4]) | ΔTm (Nucleic Acid [5]) | ΔTm (Nucleic Acid [6]) | Activity (Nucleic Acid [7]) | Activity (Nucleic Acid [8]) | Activity (Nucleic Acid [9]) | Activity (Nucleic Acid [10]) | Activity (Nucleic Acid [11]) | Activity (Nucleic Acid [12]) | Activity (BJ [18]) | Activity (BJ [19]) | SMILES | Activity (BJ [13]) | Activity (BJ [14]) | inhibition of growth at 0.5 µM (BJ [16]) | Activity (BJ [17]) | Activity (BJ [31]) | Activity (BJ [32]) | further results
5.5 | 5 | 5.4 | 4.9 | 35.5 °C | 2.3 °C | 48% | 76% | 43% | 66% | 46% | 32% | 42% | 3.8% | CN(C)CCCN1CCN(c2cc3c4c(ccc5c6ccc7c8c(ccc(c2c45)c86)C(=O)N(CCN2CCCCC2)C7=O)C(=O)N(CCN2CCCCC2)C3=O)CC1 | Active | Active | 50% | Toxic | Dose-dependent effect | Dose-dependent effect | Activity (BJ [15]; TDE = time-dependent effect, in the assay text read “after 2 to 8 days” for “after 24 hrs”): tde; Activity (BJ [20]): 54.2%; Activity (BJ [21]): 35.4%; Activity (BJ [22]): 3.5%; Activity (BJ [23]): 61.1%; Activity (BJ [24]): 34.7%; Activity (BJ [25]): 7.3%; Activity (BJ [26]): 58%; Activity (BJ [27]): 38.2%; Activity (BJ [28]): 7.6%; Activity (BJ [29]): 54.2%; pIC50 [30]: 5.52
5.4 | 5.6 | 4.9 | 4.2 | 27.4 °C | 2.9 °C | 45% | 77% | 27% | 44% | 40% | 22% | 35.1% | 13.9% | CN1CCN(c2cc3c4c(ccc5c6c(N7CCN(C)CC7)cc7c8c(ccc(c2c45)c86)C(=O)N(CCN2CCCCC2)C7=O)C(=O)N(CCN2CCCCC2)C3=O)CC1 | Active | Active | 50% | Toxic | Dose-dependent effect | Dose-dependent effect | Activity (BJ [15]; in the assay text read “after 2 to 8 days” for “after 24 hrs”, TDE = time-dependent effect): tde; Activity (BJ [20]): 51%; Activity (BJ [21]): 39.8%; Activity (BJ [22]): 5%; Activity (BJ [23]): 55.2%; Activity (BJ [24]): 35.2%; Activity (BJ [25]): 6.6%; Activity (BJ [26]): 58.2%; Activity (BJ [27]): 33.1%; Activity (BJ [28]): 6.5%; Activity (BJ [29]): 60.4%; pIC50 [30]: 5.00
4.6 | 4.9 | 4 | – | 16.6 °C | 0.9 °C | 22.5% | 30% | – | – | – | – | – | – | CN(C)CCOCCN1C(=O)c2ccc3c4c(N5CCCCC5)cc5c6c(ccc(c7c(N8CCCCC8)cc(c2c37)C1=O)c64)C(=O)N(CCOCCN(C)C)C5=O | – | – | – | – | – | – | Activity (Nucleic Acid [33]): 16%
4.8 | 4.6 | 3.8 | – | 18.7 °C | 0.2 °C | 22% | 33% | – | – | 13% | 9% | – | – | O=C1c2ccc3c4c(N5CCCCC5)cc5c6c(ccc(c7c(N8CCCCC8)cc(c2c37)C(=O)N1CCN1CCCCC1)c64)C(=O)N(CCN1CCCCC1)C5=O | – | – | – | Toxic | Dose-dependent effect | Dose-dependent effect | Activity (Nucleic Acid [33]): 12%; Activity (BJ [34]): Active; Activity (BJ [35]): tde; inhibition of growth at 3 µM (BJ [36]): 50%

From ChEMBL document CHEMBL1687886, “N-cyclic bay-substituted perylene G-quadruplex ligands have selective antiproliferative effects on cancer cells and induce telomere damage” (J Med Chem, 2011)
